Measured values reported in ChEMBL document CHEMBL1147076, “Antitumor activity of MLN8054, an orally active small-molecule inhibitor of Aurora A kinase” (Proc Natl Acad Sci U S A, 2007).
Calls of active or inactive are those of the source. No cut-off for these calls is given here.

Legend:
[1] = molecular target: Serine/threonine-protein kinase 24 (Homo sapiens) (UniProt Q9Y6E0); test: Activity of human MST3 kinase at 1 uM
NCI-H460 = test: Antiproliferative activity against human H460 cells after 96 hrs by BrdU cell proliferation ELISA; format: functional, cell-based; settings: NCI-H460, 96 h
Procedure, shortened: (§1)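 BrdU incorporation proliferation assay on cultured human tumor lines; IC50 values derived from growth inhibition.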

[2] = molecular target: Serine/threonine-protein kinase STK11 (Homo sapiens) (UniProt Q15831); test: Activity of human LKB1 kinase at 1 uM
[3] = Inhibition of CAMK2 by radioactive flashplate assay
[4] = molecular target: Ephrin type-A receptor 4 (Homo sapiens) (UniProt P54764); test: Activity of human EphA4 kinase at 1 uM
[5] = molecular target: Ephrin type-A receptor 1 (Homo sapiens) (UniProt P21709); test: Activity of human EphA1 kinase at 1 uM
Procedure, shortened: (§2)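 Single-point kinase profiling: each kinase in a 226-kinase panel tested with compound at 1 μM and ATP at 10 μM in every assay, run by an external screening service.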

Homo sapiens [6] = species on record: Homo sapiens; test: Activity of human CDK5/p35 kinase at 1 uM
Bos taurus = species on record: Bos taurus; test: Activity of bovine PKA kinase at 1 uM
[7] = molecular target: Serine/threonine-protein kinase NLK (Homo sapiens) (UniProt Q9UBE8); test: Activity of human NLK kinase at 1 uM
Procedure, shortened: (§3)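 Single-point screen in a 226-kinase panel run by an outside service. Test compound at 1 μM with ATP at 10 μM in every assay. Other assay conditions are not given.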

[8] = molecular target: Tyrosine-protein kinase Fgr (Homo sapiens) (UniProt P09769); test: Activity of human FGR kinase at 1 uM; procedure, shortened: as §2
[9] = molecular target: Serine/threonine-protein kinase BRSK2 (Homo sapiens) (UniProt Q8IWQ3); test: Activity of human BrSK2 kinase at 1 uM
Homo sapiens [10] = species on record: Homo sapiens; test: Activity of human PKA kinase at 1 uM; procedure, shortened: as §3
[11] = Inhibition of CDK2E by radioactive flashplate assay
[12] = molecular target: Glycogen synthase kinase-3 alpha (Homo sapiens) (UniProt P49840); test: Activity of human GSK3-alpha kinase at 1 uM
MCF7 = test: Antiproliferative activity against human MCF7 cells after 96 hrs by BrdU cell proliferation ELISA; format: functional, cell-based; settings: MCF7, 96 h; procedure, shortened: as §1
[13] = molecular target: Cyclin-dependent kinase 2/cyclin E1 (Homo sapiens) (UniProt P24864+P24941); test: Activity of human CDK2/cyclin E kinase at 1 uM; format: protein-complex assay
PC-3 [14] = test: Induction of apoptosis in human PC3 cells assessed as PARP cleavage at 0.25 uM after 48 hrs by Western blot method; format: functional, cell-based
Homo sapiens [15] = species on record: Homo sapiens; test: Activity of human CDK5/p25 kinase at 1 uM
[16] = Plasma concentration in human HCT116 cells xenografted in mouse at 30 mg/kg, po after 24 hrs; format: ADME, organism-based, HCT-116; set-up: dose 30 mg/kg, route oral
[17] = molecular target: Hepatocyte growth factor receptor (Homo sapiens) (UniProt P08581); test: Activity of human Met kinase at 1 uM; procedure, shortened: as §2
PC-3 [18] = test: Induction of apoptosis in human PC3 cells assessed as PARP cleavage at 1 uM after 24 hrs by Western blot method; format: functional, cell-based
PC-3 [19] = test: Cell cycle arrest in human PC3 cells by accumulation at >4N phase at 4 uM after 24 hrs by flow cytometry relative to control; format: functional
[20] = molecular target: BDNF/NT-3 growth factors receptor (Homo sapiens) (UniProt Q16620); test: Activity of human TrkB kinase at 1 uM
Procedure, shortened: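 Single-concentration screen across a 226-kinase panel run by an outside provider; test compound at 1 μM with 10 μM ATP in every assay. Other conditions not detailed.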

[21] = molecular target: Serine/threonine-protein kinase PAK 4 (Homo sapiens) (UniProt O96013); test: Activity of human PAK4 kinase at 1 uM; procedure, shortened: as §3
[22] = molecular target: Casein kinase I homolog 1 (Saccharomyces cerevisiae S288c) (UniProt P23291); test: Activity of Saccharomyces cerevisiae CK1 kinase at 1 uM
[23] = molecular target: Protein kinase C beta type (Homo sapiens) (UniProt P05771); test: Activity of human PKC-beta-1 kinase at 1 uM; procedure, shortened: as §3
PC-3 [24] = test: Antiproliferative activity against human PC3 cells after 96 hrs by BrdU cell proliferation ELISA; format: functional, cell-based; settings: PC-3, 96 h; procedure, shortened: as §1
MDA-MB-231 = test: Antiproliferative activity against human MDAMB231 cells after 96 hrs by BrdU cell proliferation ELISA; format: functional, cell-based; settings: MDA-MB-231, 96 h; procedure, shortened: as §1
[25] = molecular target: Death-associated protein kinase 1 (Homo sapiens) (UniProt P53355); test: Activity of human DAPK1 kinase at 1 uM; procedure, shortened: as §2
[26] = molecular target: MAP kinase-activated protein kinase 3 (Homo sapiens) (UniProt Q16644); test: Activity of human MAPKAP-K3 kinase at 1 uM
PC-3 [27] = test: Cell cycle arrest in human PC3 cells by accumulation at >4N phase at 1 uM after 48 hrs by flow cytometry relative to control; format: functional
[28] = molecular target: Protein kinase C iota type (Homo sapiens) (UniProt P41743); test: Activity of human PKCiota kinase at 1 uM; procedure, shortened: as §2
[29] = molecular target: Serine/threonine-protein kinase MRCK beta (Homo sapiens) (UniProt Q9Y5S2); test: Activity of human MRCKbeta kinase at 1 uM
[30] = molecular target: Tyrosine-protein kinase JAK2 (Homo sapiens) (UniProt O60674); test: Activity of human JAK2 kinase at 1 uM
[31] = molecular target: Ribosomal protein S6 kinase alpha-4 (Homo sapiens) (UniProt O75676); test: Activity of human MSK2 kinase at 1 uM; procedure, shortened: as §2
[32] = molecular target: Mitogen-activated protein kinase 1 (ERK2) (Mus musculus) (UniProt P63085); test: Activity of mouse MAPK2 kinase at 1 uM
[33] = molecular target: Serine/threonine-protein kinase 10 (Homo sapiens) (UniProt O94804); test: Activity of human LOK kinase at 1 uM
DLD-1 = test: Antiproliferative activity against human DLD1 cells after 96 hrs by BrdU cell proliferation ELISA; format: functional, cell-based; settings: DLD-1, 96 h; procedure, shortened: as §1
[34] = molecular target: Serine/threonine-protein kinase MRCK alpha (Homo sapiens) (UniProt Q5VT25); test: Activity of human MRCKalpha kinase at 1 uM
[35] = molecular target: Macrophage colony-stimulating factor 1 receptor (Homo sapiens) (UniProt P07333); test: Activity of human FMS kinase at 1 uM
[36] = Inhibition of PKA by radioactive flashplate assay
[37] = molecular target: Myosin light chain kinase, smooth muscle (Homo sapiens) (UniProt Q15746); test: Activity of human MLCK kinase at 1 uM
[38] = molecular target: Ephrin type-A receptor 5 (Homo sapiens) (UniProt P54756); test: Activity of human EphA5 kinase at 1 uM; procedure, shortened: as §2
[39] = molecular target: Serine/threonine-protein kinase D1 (Homo sapiens) (UniProt Q15139); test: Activity of human PKCmu kinase at 1 uM; procedure, shortened: as §2
[40] = molecular target: Ephrin type-B receptor 3 (Homo sapiens) (UniProt P54753); test: Activity of human EphB3 kinase at 1 uM

Ephrin type-A receptor 5 (Homo sapiens), sequence (P54756 whole entry): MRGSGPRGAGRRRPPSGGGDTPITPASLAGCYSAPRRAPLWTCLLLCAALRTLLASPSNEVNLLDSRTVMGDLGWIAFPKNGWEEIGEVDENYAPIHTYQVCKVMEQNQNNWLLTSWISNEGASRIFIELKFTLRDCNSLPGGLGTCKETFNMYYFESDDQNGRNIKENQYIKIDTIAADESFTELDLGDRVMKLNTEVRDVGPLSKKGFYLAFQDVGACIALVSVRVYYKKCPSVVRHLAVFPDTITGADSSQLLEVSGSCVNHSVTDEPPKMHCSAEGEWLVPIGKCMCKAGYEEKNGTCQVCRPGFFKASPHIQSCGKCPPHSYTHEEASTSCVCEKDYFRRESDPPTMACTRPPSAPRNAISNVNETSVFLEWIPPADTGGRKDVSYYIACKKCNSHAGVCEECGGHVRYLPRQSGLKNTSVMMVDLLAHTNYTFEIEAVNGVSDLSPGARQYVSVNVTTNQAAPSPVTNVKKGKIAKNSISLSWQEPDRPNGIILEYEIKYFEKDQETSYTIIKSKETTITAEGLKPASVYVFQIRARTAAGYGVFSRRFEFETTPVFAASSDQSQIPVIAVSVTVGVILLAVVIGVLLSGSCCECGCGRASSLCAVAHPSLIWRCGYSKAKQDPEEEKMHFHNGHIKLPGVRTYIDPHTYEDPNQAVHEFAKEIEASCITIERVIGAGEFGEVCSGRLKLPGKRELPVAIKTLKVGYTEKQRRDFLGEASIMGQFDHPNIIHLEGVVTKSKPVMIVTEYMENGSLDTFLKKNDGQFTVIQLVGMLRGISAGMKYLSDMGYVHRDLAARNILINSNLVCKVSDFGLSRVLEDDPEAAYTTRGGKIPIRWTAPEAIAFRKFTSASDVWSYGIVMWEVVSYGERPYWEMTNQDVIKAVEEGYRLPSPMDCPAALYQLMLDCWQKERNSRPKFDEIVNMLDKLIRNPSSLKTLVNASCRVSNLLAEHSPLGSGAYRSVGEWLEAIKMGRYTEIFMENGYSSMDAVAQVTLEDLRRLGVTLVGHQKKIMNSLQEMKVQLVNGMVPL
Tyrosine-protein kinase Fgr (Homo sapiens), sequence (P09769 2-529 limits assumed): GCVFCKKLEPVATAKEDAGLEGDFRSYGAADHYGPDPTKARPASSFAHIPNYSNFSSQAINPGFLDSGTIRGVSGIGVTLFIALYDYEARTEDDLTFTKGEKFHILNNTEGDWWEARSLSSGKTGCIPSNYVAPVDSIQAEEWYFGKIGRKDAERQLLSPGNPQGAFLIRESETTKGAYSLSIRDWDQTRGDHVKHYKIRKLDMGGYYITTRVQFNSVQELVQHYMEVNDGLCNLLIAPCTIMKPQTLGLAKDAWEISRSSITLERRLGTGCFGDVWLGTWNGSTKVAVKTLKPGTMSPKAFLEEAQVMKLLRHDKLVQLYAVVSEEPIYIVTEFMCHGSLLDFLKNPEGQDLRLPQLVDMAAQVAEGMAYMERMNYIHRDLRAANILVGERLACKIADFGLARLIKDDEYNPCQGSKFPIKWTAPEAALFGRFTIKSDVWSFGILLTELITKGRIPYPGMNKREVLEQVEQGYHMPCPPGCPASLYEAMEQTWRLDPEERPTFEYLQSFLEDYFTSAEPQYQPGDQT
Serine/threonine-protein kinase BRSK2 (Homo sapiens), sequence (Q8IWQ3 whole entry): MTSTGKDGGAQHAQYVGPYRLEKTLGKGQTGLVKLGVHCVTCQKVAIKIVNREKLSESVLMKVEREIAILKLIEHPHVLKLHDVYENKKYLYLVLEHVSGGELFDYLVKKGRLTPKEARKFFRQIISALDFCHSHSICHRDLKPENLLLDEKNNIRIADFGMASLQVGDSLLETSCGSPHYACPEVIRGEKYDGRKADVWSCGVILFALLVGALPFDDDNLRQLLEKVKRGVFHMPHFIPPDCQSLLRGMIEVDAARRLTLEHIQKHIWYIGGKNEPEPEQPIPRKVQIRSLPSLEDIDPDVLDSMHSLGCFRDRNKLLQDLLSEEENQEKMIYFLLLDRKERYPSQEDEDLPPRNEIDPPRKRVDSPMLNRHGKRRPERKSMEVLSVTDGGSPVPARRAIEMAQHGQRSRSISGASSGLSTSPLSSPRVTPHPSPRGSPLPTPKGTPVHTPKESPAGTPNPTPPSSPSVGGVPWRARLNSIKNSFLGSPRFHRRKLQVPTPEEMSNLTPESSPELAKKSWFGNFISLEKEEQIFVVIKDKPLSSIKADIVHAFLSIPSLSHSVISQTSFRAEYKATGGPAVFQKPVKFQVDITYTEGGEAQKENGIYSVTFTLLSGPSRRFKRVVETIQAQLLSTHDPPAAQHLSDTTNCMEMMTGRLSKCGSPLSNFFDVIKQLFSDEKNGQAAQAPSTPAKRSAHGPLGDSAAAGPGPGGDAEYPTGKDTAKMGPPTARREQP
Serine/threonine-protein kinase MRCK beta (Homo sapiens), sequence (Q9Y5S2 whole entry): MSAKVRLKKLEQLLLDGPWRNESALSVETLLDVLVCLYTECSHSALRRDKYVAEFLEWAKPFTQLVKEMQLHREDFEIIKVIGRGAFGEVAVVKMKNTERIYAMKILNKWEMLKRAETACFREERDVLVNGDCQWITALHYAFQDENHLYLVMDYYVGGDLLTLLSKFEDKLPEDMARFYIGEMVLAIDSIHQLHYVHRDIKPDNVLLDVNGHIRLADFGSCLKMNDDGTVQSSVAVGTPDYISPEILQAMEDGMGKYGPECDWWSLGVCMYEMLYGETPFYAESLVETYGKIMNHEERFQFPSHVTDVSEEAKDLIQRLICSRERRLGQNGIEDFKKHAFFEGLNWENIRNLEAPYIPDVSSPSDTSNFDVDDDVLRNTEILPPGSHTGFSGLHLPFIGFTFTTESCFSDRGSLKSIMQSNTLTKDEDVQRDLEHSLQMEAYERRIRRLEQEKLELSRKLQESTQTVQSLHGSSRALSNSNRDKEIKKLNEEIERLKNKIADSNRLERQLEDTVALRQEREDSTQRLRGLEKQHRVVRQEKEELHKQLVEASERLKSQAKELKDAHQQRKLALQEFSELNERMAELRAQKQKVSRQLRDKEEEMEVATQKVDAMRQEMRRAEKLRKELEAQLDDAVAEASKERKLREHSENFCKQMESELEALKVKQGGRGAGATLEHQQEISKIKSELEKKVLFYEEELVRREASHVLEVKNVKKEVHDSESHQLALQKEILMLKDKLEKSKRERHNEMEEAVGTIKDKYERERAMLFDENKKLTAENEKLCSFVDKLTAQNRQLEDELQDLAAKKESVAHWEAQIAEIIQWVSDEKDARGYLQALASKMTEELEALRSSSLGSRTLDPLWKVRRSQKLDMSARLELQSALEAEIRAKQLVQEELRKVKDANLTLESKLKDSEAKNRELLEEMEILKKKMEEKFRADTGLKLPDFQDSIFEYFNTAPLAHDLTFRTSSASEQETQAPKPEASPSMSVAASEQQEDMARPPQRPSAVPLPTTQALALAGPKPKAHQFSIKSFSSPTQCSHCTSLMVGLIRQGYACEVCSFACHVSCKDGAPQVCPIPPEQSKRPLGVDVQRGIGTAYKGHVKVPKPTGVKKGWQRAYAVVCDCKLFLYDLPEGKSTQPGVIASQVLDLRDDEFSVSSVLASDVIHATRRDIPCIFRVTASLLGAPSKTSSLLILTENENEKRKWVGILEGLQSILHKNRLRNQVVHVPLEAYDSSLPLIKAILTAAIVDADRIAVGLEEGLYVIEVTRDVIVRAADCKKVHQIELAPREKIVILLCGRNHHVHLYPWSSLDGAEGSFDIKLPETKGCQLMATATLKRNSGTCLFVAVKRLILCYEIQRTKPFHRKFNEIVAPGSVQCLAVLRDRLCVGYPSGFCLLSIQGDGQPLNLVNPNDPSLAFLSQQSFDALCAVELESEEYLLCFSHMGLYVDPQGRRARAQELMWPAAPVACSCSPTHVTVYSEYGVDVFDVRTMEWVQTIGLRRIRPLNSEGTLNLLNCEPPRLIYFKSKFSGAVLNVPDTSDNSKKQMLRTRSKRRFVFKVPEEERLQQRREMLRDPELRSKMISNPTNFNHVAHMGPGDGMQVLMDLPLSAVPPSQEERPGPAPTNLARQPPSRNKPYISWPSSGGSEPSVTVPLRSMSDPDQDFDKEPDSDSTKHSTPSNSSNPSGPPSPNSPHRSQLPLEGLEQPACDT
Protein kinase C iota type (Homo sapiens), sequence (P41743 whole entry): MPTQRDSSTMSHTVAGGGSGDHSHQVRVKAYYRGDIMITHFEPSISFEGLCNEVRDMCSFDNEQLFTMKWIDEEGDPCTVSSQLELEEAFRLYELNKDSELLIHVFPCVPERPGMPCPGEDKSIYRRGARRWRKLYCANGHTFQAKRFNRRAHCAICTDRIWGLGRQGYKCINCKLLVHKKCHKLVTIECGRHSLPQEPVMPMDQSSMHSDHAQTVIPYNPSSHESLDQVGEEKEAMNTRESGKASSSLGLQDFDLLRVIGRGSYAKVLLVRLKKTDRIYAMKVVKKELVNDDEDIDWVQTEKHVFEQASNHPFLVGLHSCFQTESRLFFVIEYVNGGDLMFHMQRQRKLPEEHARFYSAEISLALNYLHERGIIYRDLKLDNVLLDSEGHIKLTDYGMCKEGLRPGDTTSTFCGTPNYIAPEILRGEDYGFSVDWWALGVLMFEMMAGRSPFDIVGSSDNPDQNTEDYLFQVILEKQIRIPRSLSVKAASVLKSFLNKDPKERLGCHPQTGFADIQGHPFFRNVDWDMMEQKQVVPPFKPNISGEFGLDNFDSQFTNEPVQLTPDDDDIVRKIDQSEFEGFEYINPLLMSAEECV
MAP kinase-activated protein kinase 3 (Homo sapiens), sequence (Q16644 whole entry, looked up): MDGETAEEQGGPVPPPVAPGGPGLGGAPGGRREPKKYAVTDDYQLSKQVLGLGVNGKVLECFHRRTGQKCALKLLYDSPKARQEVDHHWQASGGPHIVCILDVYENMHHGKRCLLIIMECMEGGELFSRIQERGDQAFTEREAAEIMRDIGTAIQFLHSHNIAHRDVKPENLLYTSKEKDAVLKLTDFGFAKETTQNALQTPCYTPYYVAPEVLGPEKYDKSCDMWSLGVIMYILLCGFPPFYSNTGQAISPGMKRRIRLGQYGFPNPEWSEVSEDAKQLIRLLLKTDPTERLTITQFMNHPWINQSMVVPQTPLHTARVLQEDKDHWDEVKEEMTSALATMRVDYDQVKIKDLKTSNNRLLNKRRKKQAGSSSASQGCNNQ

Compound `O=C(O)c1ccc(Nc2ncc3c(n2)-c2ccc(Cl)cc2C(c2c(F)cccc2F)=NC3)cc1` [MLN-8054] has an Activity [1] of 107%, an IC50 (NCI-H460) of 110 nM and an Activity [2] of 101%. For the same compound, the IC50 [3] was > 100000 nM, the Activity [4] was 90% and the Activity [5] was 29%. The Activity (Homo sapiens [6]) was 100%, the Activity (Bos taurus) was 86% and the Activity [7] was 104%. The Activity [8] was 36%, the Activity [9] was 99% and the Activity (Homo sapiens [10]) was 100%. For the same compound, the IC50 [11] was > 100000 nM, the Activity [12] was 110% and the IC50 (MCF7) was 670 nM. For the same compound, the Activity [13] was 97%, the Activity (PC-3 [14]) was “Active” and the Activity (Homo sapiens [15]) was 94%. For the same compound, the concentration at 24 h [16] was 400 nM, the Activity [17] was 140% and the Activity (PC-3 [18]) was “Active”. It also gave an Activity (PC-3 [19]) of 5%, an Activity [20] of 112% and an Activity [21] of 96%. The Activity [22] was 115%, the Activity [23] was 98% and the IC50 (PC-3 [24]) was 790 nM. It also gave an IC50 (MDA-MB-231) of 740 nM, an Activity [25] of 114% and an Activity [26] of 104%. The Activity (PC-3 [27]) was 7%, the Activity [28] was 109% and the Activity [29] was 107%. It also gave an Activity [30] of 92%, an Activity [31] of 106% and an Activity [32] of 105%. It also gave an Activity [33] of 95%, an IC50 (DLD-1) of 1430 nM and an Activity [34] of 101%. It also gave an Activity [35] of 95%, an IC50 [36] of 19000 nM and an Activity [37] of 95%. It also gave an Activity [38] of 80%, an Activity [39] of 112% and an Activity [40] of 95%.
